In ChEMBL document CHEMBL1140540, “Investigating the antiproliferative activity of quinoline-5,8-diones and styrylquinolinecarboxylic acids on tumor cell lines” (Bioorg Med Chem Lett, 2007):

Columns and labels:
[1] = tested on: P388; test: Antiproliferative activity against mouse P388 cells at 0.1 uM by MTT assay; type: functional
Method in brief: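 P388 cells in RPMI 1640 with 2 mM L-glutamine, 1.5 g/L NaHCO3, 4.5 g/L glucose, 1.0 mM pyruvate and 10% FBS, at 37 °C in 5% CO2. Plated 24 h before treatment, then 72 h exposure at a single concentration. MTT readout: 4 h MTT, DMF/SDS lysis, OD570 after 24 h. Value expressed as percent inhibition of proliferation.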

[2] = Lipophilicity, log K of the compound; type: physicochemical; conditions: HPLC
Method in brief: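 Hydrophobicity determined by HPLC.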

[3] = tested on: P388; test: Antiproliferative activity against mouse P388 cells by MTT assay; type: functional, cell-based
Method in brief: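 P388 cells in RPMI 1640 with 2 mM L-glutamine, 1.5 g/L NaHCO3, 4.5 g/L glucose, 1.0 mM pyruvate and 10% FBS, at 37 °C in 5% CO2. Plated 24 h before treatment, then exposed 72 h to varying concentrations. MTT 4 h at 37 °C, DMF/SDS lysis, OD570 after 24 h. IC50 from triplicates, 3–7 repeat experiments.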

[4] = tested on: SK-N-MC; test: Antiproliferative activity against human SK-N-MC cells by MTT assay; type: functional, cell-based
Method in brief: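 SK-N-MC cells in MEM with 10% (v/v) FBS, 1.0 mM sodium pyruvate, 1% non-essential amino acids, L-glutamine, penicillin/streptomycin and fungizone. Plated 24 h before dosing and exposed 72 h to varying concentrations. MTT added for 4 h at 37 °C, then DMF/SDS lysis, with OD570 read after 24 h. IC50 from triplicate wells, experiments repeated 3–7 times.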

Compound	log K [2]	IC50 [3]	IC50 [4]	inhibition at 0.1 µM [1]
Oc1cccc2ccc(/C=C/c3cccc(Cl)c3)nc12	1.5395	–	–	15%
O=[N+]([O-])c1cc([N+](=O)[O-])c2cccnc2c1O	0.7154	7.14 µM	> 6.25 µM	–
O=C(O)c1ccc2nc(/C=C/c3ccc(Cl)cc3)ccc2c1	1.6043	116 µM	–	–
O=C(O)c1ccc2nc(/C=C/c3cccc(Cl)c3)ccc2c1	1.6315	110 µM	–	–
COc1cccc(/C=C/c2ccc3c(C(=O)O)ccc(C(=O)O)c3n2)c1	1.1811	–	–	25%
O=C(O)c1cccc2nc(/C=C/c3ccc(Br)cc3)ccc12	1.4397	109 µM	–	–
COc1ccc(/C=C/c2ccc3c(NC(C)=O)cc(NC(C)=O)c(OC(C)=O)c3n2)c(OC)c1	–	–	–	20%
O=C(O)c1cc([N+](=O)[O-])c2ccc(/C=C/c3ccccc3Cl)nc2c1O	–	158 µM	–	–
O=C(O)c1ccc(C(=O)O)c2nc(/C=C/c3ccc(Cl)cc3)ccc12	1.2107	110 µM	–	–
O=C(O)c1ccc(C(=O)O)c2nc(/C=C/c3cccc(Cl)c3)ccc12	1.2163	114 µM	–	–
O=C(O)c1cccc2nc(/C=C/c3ccccc3O)ccc12	1.255	–	–	30%
O=C(O)c1ccc2ccc(/C=C/c3ccccc3O)nc2c1	1.3678	–	–	30%
COc1ccc(/C=C/c2ccc3c([N+](=O)[O-])cc(C(=O)O)c(O)c3n2)cc1	–	148 µM	–	–
O=C(O)c1ccc(C(=O)O)c2nc(/C=C/c3ccccc3Cl)ccc12	1.2047	114 µM	–	–

The remaining molecules from weak to strong by IC50 [3], led by results:

log K [2]	IC50 [3]	IC50 [4]	Compound	inhibition at 0.1 µM [1]
1.2263	100 µM	–	COc1cccc(/C=C/c2ccc3c(C(=O)O)cccc3n2)c1	–
1.2062	89.4 µM	–	O=C(O)c1ccc(C(=O)O)c2nc(/C=C/c3ccccc3Br)ccc12	–
–	79.1 µM	–	COc1ccc(/C=C/c2ccc3c([N+](=O)[O-])cc([N+](=O)[O-])c(O)c3n2)cc1	–
1.3842	51.1 µM	–	O=C(O)c1ccc2nc(/C=C/c3ccccc3O)ccc2c1	–
1.8165	15.3 µM	–	O=C(O)c1cccc2ccc(/C=C/c3ccc(Cl)cc3)nc12	–
1.6787	13.6 µM	–	O=C(O)c1cccc2ccc(/C=C/c3ccccc3O)nc12	–
–	10.3 µM	–	Cc1ccc2c(n1)C(=O)C(N)=CC2=O	–
–	7.14 µM	–	O=[N+]([O-])c1cc([N+](=O)[O-])c2ccc(/C=C/c3ccc(Cl)cc3)nc2c1O	–
–	6.58 µM	–	CC(=O)Nc1cc(NC(C)=O)c2ccc(/C=C/c3ccccc3Br)nc2c1OC(C)=O	–
0.0907	6.1 µM	4.26 µM	COC1=CC(=O)c2ccc(C)nc2C1=O	–
–	2.39 µM	–	Cc1ccc2c(n1)C(=O)C(NC(=O)/C=C/c1ccccc1)=CC2=O	–
0.2227	1.61 µM	> 6.25 µM	CC(=O)NC1=CC(=O)c2ccc(C)nc2C1=O	–
–	1.51 µM	–	CCCC(=O)NC1=CC(=O)c2ccc(C)nc2C1=O	–
–	1.44 µM	–	Cc1ccc2c(n1)C(=O)C(NC(=O)CCc1ccccc1)=CC2=O	–
–	1.43 µM	–	CCC(=O)NC1=CC(=O)c2ccc(C)nc2C1=O	–
